This is an account of results in article PMC3128789 (Nuclear medicine and biology, 2011).

The conditions of data set [1]: by 5 h; cited from earlier work.
Data set [2] relates to hexokinase. The note with it: cited from earlier work.
Data set [3] in a line: Urinary excretion of radioactivity. The note with it: by 24 h, 3H radioactivity. Format: in vivo, Sprague-Dawley rats. In short, it runs like this: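 Rats under isoflurane received 74 kBq (2 μCi) [1-³H]6FDG by tail vein and were handled as in the ¹⁸F study: recovery in a metabolic cage for the later time points. Urine radioactivity was counted directly and expressed as a percentage of injected radioactivity at 1, 6 and 24 h.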

Data set [4] relates to glucose dehydrogenase. The note with it: enzyme derived from rat liver; cited from earlier work.
The format of data set [5] is in vivo, Sprague-Dawley rats. As to conditions: average of all tissues, 1 h after i.v. injection.
Data set [6] is classed as in vivo, Sprague-Dawley rats. As to conditions: liver. The gist of the method:
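Rats under 2% isoflurane in oxygen received the tracer by tail vein: about 37 MBq (1 mCi) for the 1 h point and 370 MBq (10 mCi) for 6 h. Tissues were homogenised in 8 mL/g ice-cold ethanol:PBS:water (65:10:25) and spun 15 min at 23,500 × g, 4 °C. The methanol-water extract was dried, taken up in water and run on formate-form AG 1-X8 anion exchange, eluting with water then formic acid. Columns were counted afterwards.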

The conditions of data set [7]: intact rats, without phlorizin (SGLT inhibitor) pre-treatment; cited from earlier work.
Data set [8] is classed as in vivo, Sprague-Dawley rats. As to conditions: 1 h biodistribution time.
A short description of data set [9]: HPLC quantification of neutral radioactivity. The class given is in vivo, Sprague-Dawley rats.
Data set [10] is classed as in vivo, Sprague-Dawley rats.

Where two headings read alike, the source gives them in different places.

Turning to `CO[C@@H]([C@H](O)[C@H](O)CO)[C@@H](O)C=O` [3OMG, 3-O-methyl-glucose, reference compound], the urinary excretion in data set [1] is listed as 50%. Also, the “phosphorylation by hexokinase in vitro” value in [2] is reported as “can be phosphorylated”.

For the compound `O=C[C@H](O)[C@@H](O)[C@H](O)[C@H](O)CF` [6FDG, 6-fluoro-6-deoxy-D-glucose], the “urinary excretion of radioactivity, percentage of injected radioactivity” value in data set [3] is “less than 8%”. The “activity of glucose dehydrogenase on substrate” value (“activity … on substrate” for short) in data set [4] was “same activity”. Also, in data set [2] (preliminary evaluation), the “phosphorylation by hexokinase in vitro” value was “lack of its phosphorylation”.

On to `OC[C@H]1OC(O)[C@H](O)[C@@H](O)[C@@H]1O` (stereo partly drawn) [D-glucose], for which the “activity … on substrate” value in data set [4] is “same activity”.

Regarding `O=C[C@H](O)[C@@H](O)[C@H](O)[C@H](O)C[18F]` [[^18F]6FDG, [^18F]6-fluoro-6-deoxy-D-glucose], the “percentage of homogenate 18F radioactivity in the methanol-water layer (extraction)” value in data set [5] is 95.6 ± 2.6%. Moreover, the “percentage of 18F radioactivity remaining bound to the anion exchange column” value is reported as 1% in data set [6] (1 h) and 5% in data set [6] (6 h). Also, in data set [7], the “urinary excretion of [18F]6FDG” value is “little urinary excretion”.

For `C[C@@H](O)[C@@H](O)[C@H](O)[C@@H](O)C=O` [6-deoxy-D-glucose], the “activity … on substrate” value in data set [4] was “same activity”.

Take `[3H]C1(O)O[C@H](CF)[C@@H](O)[C@H](O)[C@H]1O` (stereo partly shown) [[1-^3H]6FDG]: the “percentage of 3H radioactivity eluting with water, cation exchange column” value in data set [8] was approximately 100%. The “percentage of radioactivity eluting as [1-3H]6FDG (HPLC)” value in data set [9] (blood, 6 h) is given as more than 99%. The “percentage of radioactivity eluting as 6FDG (HPLC)” value in data set [9] (heart, 1 h (lowest tissue)) came out at 90%; in [9] (heart, 6 h (lowest tissue)), 69%; in data set [9] (skeletal muscle, 24 h (lowest tissue)), 65%. The “percentage of radioactivity eluting as [1-3H]6FDS (HPLC)” value was found to be 28% in data set [9] (heart, 6 h (highest tissue)) and 31% in [9] (skeletal muscle, 24 h (highest tissue)). For the same compound, in [10] (24 h after i.v. injection), the blood radioactivity entry was “negligible”. In addition, the “percentage of 3H radioactivity eluting with water, anion exchange column” value in data set [10] (average across tissues, 1 h) is given as 101%; in [10] (average across tissues, 24 h) it was 95%; in [10] (individual tissues, 1 h) it was not below 90%.
